Laboratory results: PubChem BioAssay AID602219 (Southern Research Specialized Biocontainment Screening …, 2012)
pIC50: −log10 of the molar value. Inconclusive results are not listed. Activity calls are given as the source filed them.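 How the source made its calls: active means inhibition of 30% or more at any tested concentration; inactive means the rest, inconclusive results apart.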

target: M1-family alanyl aminopeptidase (Plasmodium falciparum 3D7); assay: malaria M1 alanyl aminopeptidase inhibitors – biochemical, QFRET, H-Leu-NHMec substrate, set 2, selectivity assay for PfM18AAP inhibitor project, dose response (AID 602219); details: recombinant PfM1AAP, H-Leu-NHMec fluorogenic cleavage
Summary of the method: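 Material: recombinant PfM1AAP enzyme / Input: enzyme at 5 µg/mL final / Timing: enzyme reaction 90 min at room temperature / Measure: IC50 from 4-parameter logistic fit, limits fixed 0–100% / Medium: Tris-HCl 50 mM pH 7.5, 2 mM CoCl2, 2% DMSO / Detection: fluorescence of released NHMec, excitation 370 nm, emission 460 nm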

Row | SMILES | pIC50
1 | Oc1ccc(CCNc2c3ccccc3nc3ccccc23)cc1O | 4.53
2 | Oc1ccc(-c2csc(NC3CCCC3)n2)cc1O | 4.20
3 | CN1CCN(c2nc(-c3ccc(O)c(O)c3)cs2)CC1 | 4.15
4 | Oc1ccc(-c2csc(Nc3ncccn3)n2)cc1O | 4.59
5 | Oc1ccc(CCNc2ccnc3ccccc23)cc1O | 4.33

same assay, conditions: recombinant PfM1AAP, H-Leu-NHMec fluorogenic cleavage; at 100 µM (top of the series)

Row | SMILES | inhibition
6 | COc1ccc(CCCN2CCN(C)CC2)cc1OC | inactive
7 | CN1CCN(CCc2ccc(O)c(O)c2)CC1 | inactive
8 | COc1ccc(CCNC(c2ccccc2)c2ccccc2)cc1OC | inactive
9 | CN1CCN(CCCc2ccc(O)c(O)c2)CC1 | inactive
